This passage reports inhibition and Activity results from ChEMBL document CHEMBL1144139, “Immunosuppressive diterpenoids from Tripterygium wilfordii” (1999).

Common to all, as to type: functional
For assay [1], the system named is PBMC. As to the kind of experiment: Immunosuppressive activity against human PBMC assessed as inhibition of LPS-induced TNFalpha production at 10 ug/ml after 24 hrs by ELISA. Put shortly:
(§1)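 Heparinized whole blood from healthy volunteers, diluted to 30% in RPMI-1640 with penicillin/streptomycin, was mixed in equal volumes with LPS solution (3 µg/mL) and sample (3 mg/mL DMSO stock diluted 1:100; DMSO-only control). Incubated at 37 °C, 5% CO2. Supernatant cytokines measured by ELISA. Inhibition (%) = […] versus solvent control.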
A general note: ELISA stands for enzyme-linked immunosorbent assay.

In assay [2] the test system is PBMC. Nature of the assay: Immunosuppressive activity against human PBMC assessed as inhibition of LPS-induced IL8 production at 10 ug/ml after 24 hrs by ELISA. Put shortly:
as §1

Assay [3] relates to PBMC. As to the kind of experiment: Immunosuppressive activity against human PBMC assessed as inhibition of LPS-induced IL2 production at 10 ug/ml after 24 hrs by ELISA. The procedure, abridged:
as §1

Assay [4] deals with PBMC. Nature of the assay: Immunosuppressive activity against human PBMC assessed as inhibition of LPS-induced IL4 production at 10 ug/ml after 24 hrs by ELISA. The procedure, abridged: as §1
Assay [5] relates to PBMC. As to the kind of experiment: Immunosuppressive activity against human PBMC assessed as inhibition of LPS-induced IFN-gamma production at 10 ug/ml after 24 hrs by ELISA. The procedure, abridged: as §1
In assay [6] the test system is PBMC. As to the kind of experiment: Immunosuppressive activity against human PBMC assessed as inhibition of LPS-induced IL1-beta production at 10 ug/ml after 24 hrs by ELISA. The procedure, abridged:
as §1

Assay [7] has as its system PBMC. As to the kind of experiment: Immunosuppressive activity against human PBMC assessed as inhibition of LPS-induced TNFalpha production at 0.3 ug/ml after 24 hrs by ELISA.
Assay [8] deals with PBMC. As to the kind of experiment: Immunosuppressive activity against human PBMC assessed as inhibition of LPS-induced IL1-beta production at 0.3 ug/ml after 24 hrs by ELISA.
The test system of assay [9] is PBMC. As to the kind of experiment: Immunosuppressive activity against human PBMC assessed as inhibition of LPS-induced IFN-gamma production at 0.3 ug/ml after 24 hrs by ELISA.
For assay [10], the system named is PBMC. Nature of the assay: Immunosuppressive activity against human PBMC assessed as inhibition of LPS-induced IL2 production at 0.3 ug/ml after 24 hrs by ELISA.
Assay [11] has as its system PBMC. Nature of the assay: Immunosuppressive activity against human PBMC assessed as inhibition of LPS-induced IL4 production at 0.3 ug/ml after 24 hrs by ELISA.
For assay [12], the system named is PBMC. Nature of the assay: Immunosuppressive activity against human PBMC assessed as inhibition of LPS-induced IL8 production at 0.3 ug/ml after 24 hrs by ELISA.

The source made the active and inactive calls. The rule behind the calls is not given here.

Broadly, the inhibition is the change of the read-out against control, counted positive when it falls. As to `C[C@@]1(O)C[C@@]23CC[C@H]4[C@@]5(CCC[C@]4(C)C(=O)OC5)[C@@H]2CC[C@H]1C3` [TRIPTERIFORDIN], the inhibition at 10 µg/mL in the assay with PBMC [1] was 76.8%; in the assay on PBMC [2] it was 96.6%; in the assay on PBMC [3] it was 97.9%; with PBMC [4], 95.7%; in the assay with PBMC [5], 98.6%; in the assay on PBMC [6] it was 75.7%.

`C=C[C@]1(C)CC[C@@H]2[C@@]3(C)CCC[C@@](C)(C(=O)O)[C@@H]3CC[C@@]2(C)O1`: the inhibition at 10 µg/mL in the assay on PBMC [1] stood at 49.9%; in the assay with PBMC [2], 65.2%; in the assay on PBMC [3], 100%; in the assay on PBMC [4] it was 95.4%; in the assay with PBMC [5], 94%; in the assay with PBMC [6], 36.1%.

As to `C=C1C[C@H]2[C@@](C)(CO)C(=O)CC[C@]2(C)c2c(O)cc(C(C)C)c(OC)c21`, the result in the assay with PBMC [1], in the assay with PBMC [2], in the assay on PBMC [3], with PBMC [4], in the assay with PBMC [5] and in the assay with PBMC [6] was inactive.

With `C[C@]12C=CC(=O)C=C1CC[C@@H]1[C@@H]2[C@@H](O)C[C@@]2(C)[C@H]1CC[C@]2(O)C(=O)CO` [PREDNISOLONE], the inhibition at 0.3 µg/mL in the assay with PBMC [7] is 88.5%; in the assay with PBMC [8], 88.5%; in the assay with PBMC [9], 95.4%; with PBMC [10], 93.9%; in the assay on PBMC [11], 96.1%; in the assay on PBMC [12], 90.3%.

Take `CC(C)c1ccc2c(c1)C(=O)C[C@H]1[C@@](C)(CO)C(=O)CC[C@]21C` [TRIPTOBENZENE N]: the inhibition at 10 µg/mL in the assay on PBMC [1] was 13.3%; in the assay on PBMC [2], 15.4%; in the assay with PBMC [3] it was 64.5%; in the assay with PBMC [4], -52.2%; with PBMC [5], 42.3%; in the assay on PBMC [6] it was 37.9%.

Regarding `CC(C)c1ccc2c(c1)CC[C@H]1[C@@](C)(CO)[C@@H](O)CC[C@]21C`, the outcome in the assay on PBMC [1], in the assay on PBMC [2], in the assay on PBMC [3], in the assay on PBMC [4], with PBMC [5] and with PBMC [6] was inactive.

Regarding `C=C1C[C@H]2[C@@](C)(CO)C(=O)CC[C@]2(C)c2cc(O)c(C(C)C)cc21` [TRIPTOBENZENE M], the inhibition at 10 µg/mL in the assay with PBMC [1] was 7.5%; in the assay on PBMC [2], -29.1%; with PBMC [3] it was 55.6%; in the assay on PBMC [4], 40.1%; in the assay with PBMC [5] it was 54.1%; in the assay on PBMC [6], 13.5%.

Turning to `C[C@@]12CCC[C@@](C)(C(=O)O)[C@@H]1CC[C@@]13C[C@@H](CC[C@H]12)[C@](C)(O)C3`, the outcome with PBMC [1], with PBMC [2], in the assay on PBMC [3], in the assay on PBMC [4], in the assay with PBMC [5] and in the assay on PBMC [6] was inactive.

On to `C=C1C[C@H]2[C@@](C)(CO)[C@@H](O)CC[C@]2(C)C2=C1C(=O)C(C(C)C)=CC2=O` [TRIPTOQUINONE C], for which the inhibition at 10 µg/mL was -29.5% in the assay with PBMC [1]; -24.6% with PBMC [2]; 64% in the assay with PBMC [3]; 66.4% with PBMC [4]; 89% with PBMC [5]; 16.4% in the assay on PBMC [6].

For `C[C@@]12CCC[C@@](C)(C(=O)O)[C@@H]1CC[C@@]13C[C@@H](CC[C@H]12)[C@@H](CO)C3`, the inhibition at 10 µg/mL with PBMC [1] is 0%; in the assay with PBMC [2], 4.2%; in the assay on PBMC [3], 35%; with PBMC [4] it was 56.2%; in the assay on PBMC [5], 34%; in the assay on PBMC [6] it was -6.1%.
